Assay results reported in ChEMBL document CHEMBL1144421, “Class II (IIa)-selective histone deacetylase inhibitors. 1. Synthesis and biological evaluation of novel (aryloxopropenyl)pyrrolyl hydroxyamides” (J Med Chem, 2005).
Blank lines part the entries; values can stand above or below the molecule they belong to.

Assays:
[1] = Inhibitory concentration against maize histone deacetylase 1-A (class IIa HDAC)
Histone deacetylase HD2 = molecular target: T1, Histone deacetylase HD2 (Zea mays, UniProt Q94F81); test: Inhibitory concentration against maize histone deacetylase 2
T1 sequence (Q94F81 whole entry): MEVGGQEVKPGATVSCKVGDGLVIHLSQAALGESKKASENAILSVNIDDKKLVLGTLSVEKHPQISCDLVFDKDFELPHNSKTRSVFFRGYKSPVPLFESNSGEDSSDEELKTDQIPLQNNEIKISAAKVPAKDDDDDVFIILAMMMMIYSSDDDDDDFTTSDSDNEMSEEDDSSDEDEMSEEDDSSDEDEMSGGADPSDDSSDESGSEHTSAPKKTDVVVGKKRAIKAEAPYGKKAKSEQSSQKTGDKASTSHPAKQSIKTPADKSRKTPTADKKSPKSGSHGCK
How it was run: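 Maize HD2 deacetylase assay using [³H]acetate-prelabeled chicken reticulocyte histones (2 mg/mL, 10 µL) at 30 °C for 30 min. Released tritiated acetic acid was extracted with ethyl acetate after HCl/acetate stop, then scintillation counted. IC50 from triple determinations, given as mean ± SD of at least three experiments.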

[2] = Selectivity for class IIa HDACs as ratio of IC50 for maize histone deacetylase 1-B and 1-A
How it was run: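 Maize HD1-B (class I homologue) and HD1-A (class IIa homologue) were each assayed on [³H]acetate-prelabeled chicken reticulocyte histones for 30 min at 30 °C. Released [³H]acetate was extracted with ethyl acetate and scintillation counted. IC50s came from dilutions starting at 40 µM, at least three experiments. Selectivity = IC50(HD1-B)/IC50(HD1-A).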

[3] = molecular target: T2, Histone deacetylase HD2 (Zea mays) (UniProt Q94F81); settings: 22.2 uM
T2 sequence (whole entry): T1 sequence (Q94F81 whole entry)

[4] = Inhibitory concentration against maize histone deacetylase 1-B (class I HDAC)
[5] = molecular target: T2, Histone deacetylase HD2 (Zea mays); test: Inhibitory activity against maize histone deacetylase 2 at 20.5 uM
How it was run: (§1)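 Maize HD2 enzyme preincubated at 30 °C, then incubated 30 min with [³H]acetate-prelabeled chicken reticulocyte core histones (10 µL of 2 mg/mL) as substrate. Reaction stopped with 1 M HCl/0.4 M acetate. Released [³H]acetic acid was extracted into ethyl acetate and counted by liquid scintillation. Percent inhibition at one fixed concentration; means of at least three separate experiments. Blank solvent served as negative control.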

[6] = molecular target: T2, Histone deacetylase HD2 (Zea mays); test: Inhibitory activity against maize histone deacetylase 2 at 20.6 uM; how it was run: as §1
[7] = molecular target: T2, Histone deacetylase HD2 (Zea mays); test: Inhibitory activity against maize histone deacetylase 2 at 24.8 uM; how it was run: as §1
[8] = molecular target: T2, Histone deacetylase HD2 (Zea mays); test: Inhibitory activity against maize histone deacetylase 2 at 23.3 uM; how it was run: as §1
[9] = molecular target: T2, Histone deacetylase HD2 (Zea mays); test: Inhibitory activity against maize histone deacetylase 2 at 24.5 uM; how it was run: as §1
[10] = molecular target: T2, Histone deacetylase HD2 (Zea mays); test: Inhibitory activity against maize histone deacetylase 2 at 20.2 uM; how it was run: as §1
[11] = molecular target: T2, Histone deacetylase HD2 (Zea mays); test: Inhibitory activity against maize histone deacetylase 2 at 21.1 uM; how it was run: as §1
[12] = molecular target: T2, Histone deacetylase HD2 (Zea mays); test: Inhibitory activity against maize histone deacetylase 2 at 26 uM; how it was run: as §1
[13] = molecular target: T2, Histone deacetylase HD2 (Zea mays); test: Inhibitory activity against maize histone deacetylase 2 at 23.7 uM; how it was run: as §1
[14] = molecular target: T2, Histone deacetylase HD2 (Zea mays); test: Inhibitory activity against maize histone deacetylase 2 at 23.6 uM; how it was run: as §1
[15] = molecular target: T2, Histone deacetylase HD2 (Zea mays); test: Inhibitory activity against maize histone deacetylase 2 at 25.2 uM; how it was run: as §1
[16] = molecular target: T2, Histone deacetylase HD2 (Zea mays); test: Inhibitory activity against maize histone deacetylase 2 at 40 uM; how it was run: as §1

Structure (SMILES): Cc1ccccc1C(=O)/C=C/c1cc(/C=C/C(=O)NO)n(C)c1
IC50 [1]: 60 nM
SI [2]: 6.5
IC50 [4]: 390 nM
inhibition [7]: 96%

Structure (SMILES): Cn1cc(/C=C/C(=O)c2ccc(Cl)cc2)cc1/C=C/C(=O)NO
IC50 [1]: 18600 nM
inhibition [8]: 45.5%
IC50 [4]: 29400 nM

Structure (SMILES): Cn1cc(/C=C/C(=O)c2ccccc2F)cc1/C=C/C(=O)NO
inhibition [9]: 73.9%
IC50 [1]: 100 nM
IC50 (Histone deacetylase HD2): 7100 nM
SI [2]: 34
IC50 [4]: 3400 nM

Structure (SMILES): Cn1cc(/C=C/C(=O)c2cccc(OC(F)(F)F)c2)cc1/C=C/C(=O)NO
IC50 [1]: 90000 nM
IC50 (Histone deacetylase HD2): 176000 nM
SI [2]: 3.3
IC50 [4]: 298000 nM
inhibition [10]: 19.5%

Structure (SMILES): Cc1ccc(C(=O)/C=C/c2cc(/C=C/C(=O)NO)n(C)c2)cc1
IC50 [1]: 500 nM
SI [2]: 9.6
IC50 [4]: 4800 nM
inhibition [7]: 65%

Structure (SMILES): Cn1cc(/C=C/C(=O)c2cccc(C(F)(F)F)c2)cc1/C=C/C(=O)NO
IC50 [1]: 9300 nM
IC50 (Histone deacetylase HD2): 49000 nM
SI [2]: 17.1
inhibition [11]: 46.1%
IC50 [4]: 159000 nM

Structure (SMILES): Cc1cccc(C(=O)/C=C/c2cc(/C=C/C(=O)NO)n(C)c2)c1
IC50 [1]: 170 nM
SI [2]: 14.7
IC50 [4]: 2500 nM
inhibition [7]: 72%

Structure (SMILES): Cn1cc(/C=C/C(=O)c2ccccc2Cl)cc1/C=C/C(=O)NO
IC50 [1]: 50 nM
inhibition [8]: 79.1%
SI [2]: 32
IC50 [4]: 1600 nM

Structure (SMILES): CC/C(=C\c1cc(/C=C/C(=O)NO)n(C)c1)C(=O)c1ccccc1
IC50 [1]: 220 nM
IC50 (Histone deacetylase HD2): 420 nM
SI [2]: 20.4
IC50 [4]: 4500 nM
inhibition [13]: 93%

Structure (SMILES): Cn1cc(/C=C/C(=O)c2ccc3ccccc3c2)cc1/C=C/C(=O)NO
IC50 [1]: 40 nM
IC50 (Histone deacetylase HD2): 1800 nM
SI [2]: 45
inhibition [15]: 62.9%

Structure (SMILES): O=C(CCCCCCC(=O)Nc1ccc([C@H]2O[C@@H](CSc3nc(-c4ccccc4)c(-c4ccccc4)o3)C[C@@H](c3ccc(CO)cc3)O2)cc1)NO [TUBACIN]
IC50 [1]: 450 nM
IC50 (Histone deacetylase HD2): 2000 nM
SI [2]: 2.2
IC50 [4]: 980 nM
inhibition [16]: 92.9%

Structure (SMILES): Cn1cc(/C=C/C(=O)c2ccccc2Br)cc1/C=C/C(=O)NO
inhibition [5]: 92.4%
IC50 [1]: 210 nM
IC50 (Histone deacetylase HD2): 360 nM
IC50 [4]: 180 nM

Structure (SMILES): COc1ccc(C(=O)/C=C/c2cc(/C=C/C(=O)NO)n(C)c2)cc1
inhibition [14]: 74.2%
IC50 [1]: 790 nM
IC50 (Histone deacetylase HD2): 570 nM
IC50 [4]: 800 nM

Structure (SMILES): C/C(=C\c1cc(/C=C/C(=O)NO)n(C)c1)C(=O)c1ccccc1
IC50 [1]: 780 nM
IC50 (Histone deacetylase HD2): 680 nM
IC50 [4]: 570 nM
inhibition [7]: 89.9%

Structure (SMILES): COc1cccc(C(=O)/C=C/c2cc(/C=C/C(=O)NO)n(C)c2)c1
inhibition [14]: 78.2%
IC50 [1]: 390 nM
IC50 (Histone deacetylase HD2): 540 nM
IC50 [4]: 600 nM

Structure (SMILES): Cn1cc(/C=C/C(=O)c2cccc(F)c2)cc1/C=C/C(=O)NO
inhibition [9]: 56.5%
IC50 [1]: 220 nM
IC50 (Histone deacetylase HD2): 22000 nM
SI [2]: 176
IC50 [4]: 38800 nM

Next, values leading:

IC50 [1]: 10 nM
IC50 (Histone deacetylase HD2): 200 nM
SI [2]: 33
inhibition [3]: 92%
IC50 [4]: 330 nM
Structure (SMILES): Cn1cc(/C=C/C(=O)c2cccc3ccccc23)cc1/C=C/C(=O)NO

inhibition [5]: 41.7%
IC50 [1]: 20300 nM
IC50 (Histone deacetylase HD2): 28500 nM
IC50 [4]: 24300 nM
Structure (SMILES): Cn1cc(/C=C/C(=O)c2ccc(Br)cc2)cc1/C=C/C(=O)NO

IC50 [1]: 2200 nM
IC50 (Histone deacetylase HD2): 26500 nM
SI [2]: 14.4
IC50 [4]: 31800 nM
inhibition [6]: 34%
Structure (SMILES): Cn1cc(/C=C/C(=O)c2ccc(-c3ccccc3)cc2)cc1/C=C/C(=O)NO

IC50 [1]: 0.8 nM
IC50 [4]: 0.4 nM
Structure (SMILES): CC(/C=C/C(=O)NO)=C\[C@@H](C)C(=O)c1ccc(N(C)C)cc1 [TRICHOSTATIN]

inhibition [5]: 76.8%
IC50 [1]: 1600 nM
IC50 (Histone deacetylase HD2): 2100 nM
IC50 [4]: 1100 nM
Structure (SMILES): Cn1cc(/C=C/C(=O)c2cccc(Br)c2)cc1/C=C/C(=O)NO

IC50 [1]: 440 nM
inhibition [8]: 49%
SI [2]: 71.4
IC50 [4]: 31400 nM
Structure (SMILES): Cn1cc(/C=C/C(=O)c2cccc(Cl)c2)cc1/C=C/C(=O)NO

IC50 [1]: 190 nM
inhibition [12]: 92.3%
IC50 [4]: 260 nM
Structure (SMILES): Cn1cc(/C=C/C(=O)c2ccccc2)cc1/C=C/C(=O)NO

inhibition [14]: 95.7%
IC50 [1]: 160 nM
IC50 (Histone deacetylase HD2): 250 nM
IC50 [4]: 170 nM
Structure (SMILES): COc1ccccc1C(=O)/C=C/c1cc(/C=C/C(=O)NO)n(C)c1

inhibition [9]: 33.2%
IC50 [1]: 15700 nM
IC50 (Histone deacetylase HD2): 35300 nM
IC50 [4]: 24900 nM
Structure (SMILES): Cn1cc(/C=C/C(=O)c2ccc(F)cc2)cc1/C=C/C(=O)NO
